Measurements as given in ChEMBL document CHEMBL4346672, “Antimicrobial and KPC/AmpC inhibitory activity of functionalized benzosiloxaboroles” (Eur J Med Chem, 2019).
The source made the active and inactive calls. The calls are words filed in the database; no cut-off is given here.

Assays:
[1] = Dissociation constant, pKa2 of compound in 0.1 M NaOH by potentiometric analysis; type: physicochemical
[2] = tested on: Staphylococcus aureus; assay: Antibacterial activity against Staphylococcus aureus ATCC 6538P assessed as diameter of zone inhibition measured after 18 hrs by CLSI disc diffusion method; type: functional
In short: (§1)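 Disc diffusion on Mueller-Hinton II agar. Compounds dissolved in DMSO. Strains stored at -80 °C and subcultured twice on tryptic soy agar before testing. Inhibition zones read after 35 °C, 18 h.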

[3] = Dissociation constant, pKa1 of compound in 0.1 M NaOH by potentiometric analysis; type: physicochemical
[4] = tested on: Candida albicans; assay: Antifungal activity against Candida albicans ATCC 90028 assessed as diameter of zone inhibition incubated for 24 hrs by CLSI disc diffusion method; type: functional
In short: (§2)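 Yeast disc diffusion on Mueller-Hinton agar supplemented with 2% glucose and 0.5 mg/L methylene blue. Compounds in DMSO. Yeasts subcultured on Sabouraud dextrose agar before testing. Zones read after 35 °C, 24 h.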

[5] = tested on: Candida parapsilosis; assay: Antifungal activity against Candida parapsilosis ATCC 22019 assessed as diameter of zone inhibition incubated for 24 hrs by CLSI disc diffusion method; type: functional; in short: as §2
[6] = tested on: Candida tropicalis; assay: Antifungal activity against Candida tropicalis IBA 171 assessed as diameter of zone inhibition incubated for 24 hrs by CLSI disc diffusion method; type: functional; in short: as §2
[7] = tested on: Meyerozyma guilliermondii; assay: Antifungal activity against Candida guilliermondii IBA 155 assessed as diameter of zone inhibition incubated for 24 hrs by CLSI disc diffusion method; type: functional; in short: as §2
[8] = tested on: Pichia kudriavzevii; assay: Antifungal activity against Candida krusei ATCC 6258 assessed as diameter of zone inhibition incubated for 24 hrs by CLSI disc diffusion method; type: functional; in short: as §2
[9] = tested on: Saccharomyces cerevisiae; assay: Antifungal activity against Saccharomyces cerevisiae ATCC 9763 diameter of zone inhibition incubated for 24 hrs by CLSI disc diffusion method; type: functional
In short: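 Disc-diffusion run on Mueller-Hinton II agar with 2% glucose and 0.5 mg/L methylene blue, using compounds in DMSO. Yeast was precultured on Sabouraud dextrose agar (24–48 h, 30 °C). Zones read after 24 h at 35 °C.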

[10] = tested on: Staphylococcus epidermidis; assay: Antibacterial activity against Staphylococcus epidermidis ATCC 12228 assessed as diameter of zone inhibition measured after 18 hrs by CLSI disc diffusion method; type: functional; in short: as §1
[11] = tested on: Enterococcus faecalis; assay: Antibacterial activity against Enterococcus faecalis ATCC 29212 assessed as diameter of zone inhibition measured after 18 hrs by CLSI disc diffusion method; type: functional; in short: as §1
[12] = tested on: Enterococcus faecium; assay: Antibacterial activity against Enterococcus faecium ATCC 6057 assessed as diameter of zone inhibition measured after 18 hrs by CLSI disc diffusion method; type: functional; in short: as §1
[13] = tested on: Bacillus subtilis; assay: Antibacterial activity against Bacillus subtilis ATCC 6633 assessed as diameter of zone inhibition measured after 18 hrs by CLSI disc diffusion method; type: functional; in short: as §1
[14] = tested on: Escherichia coli; assay: Antibacterial activity against Escherichia coli ATCC 25922 assessed as diameter of zone inhibition measured after 18 hrs by CLSI disc diffusion method; type: functional; in short: as §1
[15] = tested on: Proteus mirabilis; assay: Antibacterial activity against Proteus mirabilis ATCC 12453 assessed as diameter of zone inhibition measured after 18 hrs by CLSI disc diffusion method; type: functional; in short: as §1
[16] = tested on: Enterobacter cloacae; assay: Antibacterial activity against Enterobacter cloacae DSM 6234 assessed as diameter of zone inhibition measured after 18 hrs by CLSI disc diffusion method; type: functional; in short: as §1
[17] = tested on: Pseudomonas aeruginosa; assay: Antibacterial activity against Pseudomonas aeruginosa ATCC 27853 assessed as diameter of zone inhibition measured after 18 hrs by CLSI disc diffusion method; type: functional, organism-based; in short: as §1
[18] = tested on: Acinetobacter baumannii; assay: Antibacterial activity against Acinetobacter baumannii ATCC 19606 assessed as diameter of zone inhibition measured after 18 hrs by CLSI disc diffusion method; type: functional; in short: as §1
[19] = tested on: Stenotrophomonas maltophilia; assay: Antibacterial activity against Stenotrophomonas maltophilia ATCC 13637 assessed as diameter of zone inhibition measured after 18 hrs by CLSI disc diffusion method; type: functional; in short: as §1
[20] = tested on: Burkholderia cepacia; assay: Antibacterial activity against Burkholderia cepacia ATCC 25416 assessed as diameter of zone inhibition measured after 18 hrs by CLSI disc diffusion method; type: functional; in short: as §1
[21] = tested on: Bordetella bronchiseptica; assay: Antibacterial activity against Bordetella bronchiseptica ATCC 4617 assessed as diameter of zone inhibition measured after 18 hrs by CLSI disc diffusion method; type: functional; in short: as §1
[22] = tested on: Klebsiella pneumoniae; conditions: ATCC 13883
[23] = tested on: Serratia marcescens; conditions: ATCC 13880

Q: What does the source list for `C[Si]1(C)OB(O)c2cc3c(c(F)c21)[Si](C)(C)OB3O`?
A: pKa [1]: 8.6; diameter of the inhibition zone (DIZ) [2]: 22 mm; pKa [3]: 5.9; diameter of the inhibition zone (DIZ) [4]: 11 mm; diameter of the inhibition zone (DIZ) [5]: inactive; diameter of the inhibition zone (DIZ) [6]: inactive; diameter of the inhibition zone (DIZ) [7]: inactive; diameter of the inhibition zone (DIZ) [8]: inactive; diameter of the inhibition zone (DIZ) [9]: inactive; diameter of the inhibition zone (DIZ) [10]: 34 mm; diameter of the inhibition zone (DIZ) [11]: 15 mm; diameter of the inhibition zone (DIZ) [12]: 16 mm; diameter of the inhibition zone (DIZ) [13]: 27 mm; diameter of the inhibition zone (DIZ) [14]: inactive; diameter of the inhibition zone (DIZ) [15]: inactive; diameter of the inhibition zone (DIZ) [16]: inactive; diameter of the inhibition zone (DIZ) [17]: inactive; diameter of the inhibition zone (DIZ) [18]: inactive; diameter of the inhibition zone (DIZ) [19]: inactive; diameter of the inhibition zone (DIZ) [20]: inactive; diameter of the inhibition zone (DIZ) [21]: inactive; DIZ [22]: inactive; DIZ [23]: inactive
